# Activity calls are given as the source filed them. The calls are words filed in the database; no cut-off is given here.
# Columns and labels:
# [1] = test system: MCF7; assay: Antiproliferative activity against MCF7 cells after 72 hrs by MTT assay; format: functional, cell-based, Homo sapiens
# Outline: (§1)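 Cells cultured with each compound for three days; growth then read by the MTT colorimetric assay and reported as IC50 (µM).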
# [2] = Antiproliferative activity against U373MG cells after 72 hrs by MTT assay; format: functional, cell-based, Homo sapiens, U-373MG ATCC; details: Homo sapiens, U373 MG, 72 h; outline: as §1
# [3] = Toxicity in ip dosed B6D2F1 mouse; format: organism-based; details: in vivo
# Outline: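 Acute MTD was set by a single i.p. dose to groups of three healthy female B6D2F1 mice, at 2.5, 5, 10, 20, 40, 80 and 160 mg/kg. The MTD is the dose just below the lowest dose that killed at least one mouse.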
# [4] = Antiproliferative activity against Hs683 cells after 72 hrs by MTT assay; format: functional, cell-based, Homo sapiens, Hs 683; details: Homo sapiens, Hs 683, 72 h; outline: as §1
# [5] = test system: LoVo; assay: Antiproliferative activity against LoVo cells after 72 hrs by MTT assay; format: functional, cell-based, Homo sapiens; details: Homo sapiens, LoVo, 72 h; outline: as §1
# [6] = test system: A549; assay: Antiproliferative activity against A549 cells after 72 hrs by MTT assay; format: functional, cell-based, Homo sapiens; details: Homo sapiens, A549, 72 h; outline: as §1
# [7] = test system: HCT-15; assay: Antiproliferative activity against HCT15 cells after 72 hrs by MTT assay; format: functional, cell-based, Homo sapiens; details: Homo sapiens, HCT-15, 72 h; outline: as §1
# [8] = test system: L1210; assay: Antitumor activity in L1210 cells xenografted B6D2F1 mouse at 10 mg/kg, ip relative to control; format: functional; details: route intraperitoneal
# Outline: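 Mice grafted with L1210 leukaemia cells on day 0, then dosed i.p. four times weekly on days 1-4 and 8-11. Five mice per group. Outcome is %T/C, the median survival of treated over control. Kruskal-Wallis test followed by Dunn comparisons against control.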
# [9] = test system: A549; assay: Antitumor activity against human A549 cells xenografted in mouse at 10 mg/kg, iv; format: functional, organism-based; design: dose 10 mg/kg
# Outline: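 Human A549 NSCLC cells grafted orthotopically into the lungs of immunocompromised mice. Compound given i.v. at 10 mg/kg. Survival gain assessed by survival curve analysis.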
# [10] = test system: MDA-MB-231; assay: Antitumor activity against human MDA-MB-231 cells xenografted in immunocompromised mouse at 10 mg/kg, iv
# [11] = molecular target: T1, DNA topoisomerase 1 (Homo sapiens) (UniProt P11387); assay: Inhibition of human topoisomerase 1 by DNA unwinding test
# T1 sequence (whole entry): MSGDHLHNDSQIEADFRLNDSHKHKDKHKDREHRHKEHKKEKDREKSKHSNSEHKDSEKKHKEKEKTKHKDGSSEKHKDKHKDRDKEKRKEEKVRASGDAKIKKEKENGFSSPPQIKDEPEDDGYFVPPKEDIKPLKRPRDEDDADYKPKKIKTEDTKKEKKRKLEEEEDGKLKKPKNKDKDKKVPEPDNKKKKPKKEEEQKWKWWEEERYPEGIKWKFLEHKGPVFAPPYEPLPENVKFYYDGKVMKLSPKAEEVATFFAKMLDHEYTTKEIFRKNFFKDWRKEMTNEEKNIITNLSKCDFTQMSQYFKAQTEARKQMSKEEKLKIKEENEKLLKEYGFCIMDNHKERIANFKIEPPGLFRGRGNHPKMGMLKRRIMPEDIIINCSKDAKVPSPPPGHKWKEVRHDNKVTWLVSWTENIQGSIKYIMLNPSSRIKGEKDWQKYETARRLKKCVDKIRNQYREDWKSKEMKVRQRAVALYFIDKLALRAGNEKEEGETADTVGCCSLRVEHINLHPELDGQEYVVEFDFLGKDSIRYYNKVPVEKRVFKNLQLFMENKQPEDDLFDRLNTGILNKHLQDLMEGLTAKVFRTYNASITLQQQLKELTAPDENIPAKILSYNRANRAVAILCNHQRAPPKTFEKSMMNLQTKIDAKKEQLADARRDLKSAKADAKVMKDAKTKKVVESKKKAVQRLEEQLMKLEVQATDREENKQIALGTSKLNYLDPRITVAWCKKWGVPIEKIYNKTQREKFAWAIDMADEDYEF
# Outline: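 DNA unwinding assay: relaxed pBR322 plasmid converted to supercoiled form in presence of topoisomerase I; compounds at final 4–32 µM (one up to 15–55 µM); ethidium bromide-stained agarose gels; UC50 taken as concentration shifting relaxed band to midpoint between supercoiled and relaxed states.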
# [12] = molecular target: DNA topoisomerase 2-alpha (Homo sapiens) (UniProt P11388); assay: Inhibition of human topoisomerase 2-mediated kinetoplast DNA […] at 50 uM
# Outline: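 Topoisomerase II strand-passage activity by kDNA decatenation; compounds at 50 µM; catenated networks stay in wells, decatenated kDNA enters ethidium bromide-stained agarose gel; no-enzyme and no-drug reactions as controls.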
# [13] = species: Homo sapiens; assay: Inhibition of human topoisomerase 2 at 50 uM by plasmid linearization assay
# [14] = test system: MCF7; assay: Induction of apoptosis in human MCF7 cells assessed as p53 activation; format: functional, cell-based
# Outline: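 MCF-7 cells treated and p53 activation assessed by immunoblotting, with tubulin as loading control. Adriamycin (2.5 µM, 24 h) served as positive control.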
# Sequence of DNA topoisomerase 2-alpha (Homo sapiens) (P11388 whole entry): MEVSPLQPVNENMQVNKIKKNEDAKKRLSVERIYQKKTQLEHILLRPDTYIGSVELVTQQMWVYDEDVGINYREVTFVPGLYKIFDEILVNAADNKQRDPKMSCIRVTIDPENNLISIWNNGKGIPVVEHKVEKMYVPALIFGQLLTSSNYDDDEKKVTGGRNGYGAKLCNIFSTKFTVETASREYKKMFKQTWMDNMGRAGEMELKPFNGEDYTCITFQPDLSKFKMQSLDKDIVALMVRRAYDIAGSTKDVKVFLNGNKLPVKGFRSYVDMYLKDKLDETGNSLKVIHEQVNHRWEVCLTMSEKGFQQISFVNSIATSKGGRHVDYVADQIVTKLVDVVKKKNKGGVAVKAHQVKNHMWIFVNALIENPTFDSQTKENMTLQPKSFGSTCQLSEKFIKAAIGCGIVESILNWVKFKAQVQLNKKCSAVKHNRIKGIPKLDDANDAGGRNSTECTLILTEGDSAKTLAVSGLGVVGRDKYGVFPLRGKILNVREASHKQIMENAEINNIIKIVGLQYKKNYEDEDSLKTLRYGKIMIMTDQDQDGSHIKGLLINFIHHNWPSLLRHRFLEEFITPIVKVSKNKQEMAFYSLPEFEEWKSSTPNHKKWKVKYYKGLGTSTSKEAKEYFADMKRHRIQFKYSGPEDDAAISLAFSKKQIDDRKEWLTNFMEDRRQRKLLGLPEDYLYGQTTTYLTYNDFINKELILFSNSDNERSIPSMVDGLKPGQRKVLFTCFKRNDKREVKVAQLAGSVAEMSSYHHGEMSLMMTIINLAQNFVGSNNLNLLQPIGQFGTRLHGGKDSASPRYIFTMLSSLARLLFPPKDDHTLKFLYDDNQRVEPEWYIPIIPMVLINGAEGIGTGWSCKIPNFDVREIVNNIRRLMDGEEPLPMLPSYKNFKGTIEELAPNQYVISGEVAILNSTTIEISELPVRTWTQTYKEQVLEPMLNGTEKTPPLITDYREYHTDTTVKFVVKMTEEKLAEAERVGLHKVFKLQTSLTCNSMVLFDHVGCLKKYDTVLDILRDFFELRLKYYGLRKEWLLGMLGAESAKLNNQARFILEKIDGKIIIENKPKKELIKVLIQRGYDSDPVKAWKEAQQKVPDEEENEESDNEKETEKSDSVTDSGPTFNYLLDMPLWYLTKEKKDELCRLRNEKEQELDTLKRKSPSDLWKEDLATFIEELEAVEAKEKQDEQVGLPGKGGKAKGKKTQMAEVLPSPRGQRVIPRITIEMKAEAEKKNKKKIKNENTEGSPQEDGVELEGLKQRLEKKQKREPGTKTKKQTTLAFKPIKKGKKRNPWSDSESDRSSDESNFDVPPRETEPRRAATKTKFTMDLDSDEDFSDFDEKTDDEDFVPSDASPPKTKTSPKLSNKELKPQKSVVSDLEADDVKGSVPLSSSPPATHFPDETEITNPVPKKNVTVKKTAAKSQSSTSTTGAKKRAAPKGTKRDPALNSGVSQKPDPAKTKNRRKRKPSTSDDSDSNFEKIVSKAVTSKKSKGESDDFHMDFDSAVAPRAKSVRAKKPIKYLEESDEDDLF
Structure (SMILES),"IC50 ([1]; Homo sapiens, MCF7, 72 h) [µM]",IC50 [2] [µM],MTD [3] [mg/kg],IC50 [4] [µM],IC50 [5] [µM],IC50 [6] [µM],IC50 [7] [µM],Activity [8] [%],IC50 ([1]; mcf7) [µM],Activity [9],Activity [10],UC50 [11] [µM],Activity [12],Activity [13],Activity [14]
COc1ccc(CC(=O)Nc2cc3c4c(cccc4c2)C(=O)N(CCN(C)C)C3=O)cc1,2.2,2.7,10,4.2,1.3,3.2,2.8,107,,,,,,,
CN(C)CCN1C(=O)c2cccc3cc(NC(=O)Cc4ccc(Cl)cc4)cc(c23)C1=O,4.8,5.8,20,7,4.8,4.7,5.5,200,,,,,,,
CCOC(=O)CC(=O)Nc1cc2c3c(cccc3c1)C(=O)N(CCN(C)C)C2=O,> 10,> 10,> 80,> 10,> 10,> 10,> 10,129,,,,,,,
CN(C)CCN1C(=O)c2cccc3cc(N)cc(c23)C1=O.Cl,,4.5,,4.7,3.5,4.8,8.8,120,9,,,,,,
CN(C)CCN1C(=O)c2cccc3cc(N)cc(c23)C1=O,,,,,,,,,,inactive,Active,8,Active,Active,Active

# Reference: ChEMBL document CHEMBL1148725, “2,2,2-Trichloro-N-({2-[2-(dimethylamino)ethyl]-1,3-dioxo-2,3-dihydro-1H-benzo[de]isoquinolin- 5-yl}carbamoyl)acetamide (UNBS3157), a novel nonhematotoxic naphthalimide derivative with potent antitumor activity” (J Med Chem, 2007)
